From PubChem BioAssay
Glyco luc inh: blocks N-linked glycosylation in D54 reporter cells; D54 ERlucT glycosylation luciferase reporter, 24 h; percent of 100 nM tunicamycin response; reporter increase, % at 12.5 µM; 360,000 compounds, 0.23% hits; AID 588692;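 active means mean luciferase reporter signal, scaled so untreated is 0 and the glycosylation-blocking control 100, at or above a set limit in every replicate; inconclusive means mean reaches the limit but not every replicate does; inactive means mean below the limit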;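 further: luciferase carries N-glycosylation sites so blocking glycosylation raises the light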
HSF1 activator: increases HSF-1 driven luciferase reporter signal | NIH3T3-HGL HSF-1 luciferase reporter, MG132, 8 h; 100% = twice DMSO control signal | activation, % at 9 µM | 300,000 compounds, 1.7% hits | AID 504408;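 active means mean replicate activation of at least 50% with a set share of replicates each reaching 50%; inconclusive means only one of those two conditions met; inactive means mean below 50% and too few replicates reaching it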
PfHsp90 set2: growth inhibition of yeast expressing Plasmodium Hsp90. S. cerevisiae expressing PfHsp90, BacTiter-Glo ATP, 48 h; yeast lacking PDR1 and PDR3 efflux regulators. inhibition, % at 9.4 µM. 310,000 compounds, 0.32% hits. AID 504621;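 active means every replicate shows inhibition above about 80%, whatever the replicate mean, limit read from the data; inconclusive means mean inhibition reaches the set limit but some replicate falls short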
T cruzi repl: T. cruzi replication inhibition. AID 1885. inhibition, % (concentration not given with the values). 300,000 compounds, 1.4% hits. T. cruzi beta-gal in NIH3T3, luminescence, 90 h;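 active means mean inhibition across valid replicates above about 55%, limit read from the data; inconclusive means mean below that limit but half or more replicates reach it; inactive means mean below it, under half of replicates reach it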;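 further: signal also drops with host cell toxicity which is not excluded here; higher percent means less beta-gal luminescence so fewer parasites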
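Incubation – ≥90 h infection period, 3 h prior cell attachment · System – NIH/3T3 fibroblasts plus reporter T. cruzi · Doses – compound pinned at 50 nL/well, DMSO · Read-out basis – percent inhibition of parasite-derived β-gal signal · Signal – luminescent β-galactosidase signal after 60 min lysis · Also added – 5000 T. cruzi trypomastigotes/well · Medium – Low-serum DMEM with 2% FBS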
CaV13 FRET inh: Primary screen for inhibitors of IQ motif and Ca2+-dependent inactivation inhibitor domain binding in CACNA1D, Förster resonance energy transfer in living cells, …; HEK cells, CFP/YFP FRET ICDI-IQ, plate reader, 10 min; percent FRET-ratio fall versus neutral wells; inhibition, % at 12.3 µM; 340,000 compounds, 0.098% hits; AID 743397;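 active means mean replicate inhibition of at least 30% and at least 1% of replicates passing that level; inconclusive means only one of the two criteria is met; inactive means neither criterion is met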
PvdQ inh: blocks Pseudomonas aeruginosa PvdQ acylase activity; purified PvdQ acylase, fluorescence plate reader; inhibition, % at 10 µM; 340,000 compounds, 0.063% hits; AID 488965; in the data active means inhibition above about 30%, passing the limit was not always enough; inconclusive means no clear call, values can overlap the other calls
Of the large screens only hits and unclear results are named; the others gave an inactive call. Only some compounds are listed: those with a hit (about 3% of all), similar ones and a draw of the others.

CCOc1ccc(-n2c(-c3ccccc3)c[n+]3c2CCCCC3)cc1	T cruzi repl 60.0
C/C(Cn1cnc([N+](=O)[O-])n1)=N\NC(=O)c1ccc(Br)cc1	none
CN(Cc1ccccc1)C(=O)c1cc(-c2ccc(Br)cc2)on1	HSF1 activator 62
C[C@@H]1CCCCO[C@@H](CN(C)C(=O)NC2CCCCC2)[C@@H](C)CN([C@H](C)CO)C(=O)c2cc(N(C)C)ccc2O1	none (no result: Glyco luc inh, HSF1 activator, PfHsp90 set2, T cruzi repl, PvdQ inh)
O=C(Nc1nc(-c2ccc(S(=O)(=O)N3CCCC3)cc2)cs1)c1cccs1	none (no result: HSF1 activator, T cruzi repl)
CC(C)(C)C(=O)Nc1nc(-c2ccc3c(c2)OCO3)cs1	HSF1 activator 54
C#CCSc1nnc(-c2ccc([N+](=O)[O-])cc2)o1	none
O=C(Nc1ccc2c(c1)CCC2)c1cnc(Cl)c(Cl)c1	HSF1 activator 58
CC1CCN(CC(O)COCCC23CC4CC(CC(C4)C2)C3)CC1 (centres undefined)	T cruzi repl 61
c1ccc(-c2nc(-c3cccs3)[nH]c2-c2ccccc2)cc1	none
O=C(N[C@H](Cc1ccccc1)C(=O)NCC1CCCO1)[C@H]1O[C@@H](n2ccc(=O)[nH]c2=O)[C@H](O)[C@@H]1O (some centres undefined)	none (no result: Glyco luc inh, HSF1 activator, PfHsp90 set2, T cruzi repl, PvdQ inh)
O=C(CSC(=S)N1CCCC1)N(Cc1nnc(-c2ccccc2Cl)o1)C1CC1	none (no result: HSF1 activator, T cruzi repl)
COC(=O)C1=C(C)N(C)C(=NCc2ccccc2)NC1c1ccccc1 (centres undefined)	none (no result: Glyco luc inh, HSF1 activator, PfHsp90 set2, T cruzi repl, PvdQ inh)
O=c1cc(CSc2ccc(Cl)cc2)nc(N2CCCCC2)[nH]1	HSF1 activator 65 (no result: PfHsp90 set2)
COC(=O)c1ccc(/C=C/C(=O)c2ccc(OC)c(OC)c2)cc1	Glyco luc inh 62 (no result: CaV13 FRET inh)
COc1ccc(/C=C/c2nnc(NC(C)=O)s2)cc1	HSF1 activator 57.4
CN(C)CCN(C(=O)c1ccc(S(=O)(=O)N(C)c2ccccc2)cc1)c1nc2cc3c(cc2s1)OCCO3	T cruzi repl inconclusive
Fc1cccc(/C=N/Nc2ccccn2)c1	none
CC(C)c1ccc(NC(=O)COc2ccccc2)cc1	none
CC1=C(C(=O)N(C(C)C)C(C)C)CC(CC(=O)NCCN2CCOCC2)C(=O)N1Cc1ccc(F)cc1 (centres undefined)	none (no result: HSF1 activator, PfHsp90 set2, T cruzi repl, PvdQ inh)
c1ccc2cc(OCCCn3ccnc3)ccc2c1	T cruzi repl 62.8
CN(Cc1ccccc1)c1nc2c(c(=O)[nH]c(=O)n2C)n1Cc1ccccc1Cl	HSF1 activator 78 (no result: PfHsp90 set2)
O=C(COc1ccc(Br)cc1Br)NC1CCCC1	none
C[C@@H]1O[C@H](C2CCCCC2)Cc2[nH][nH]c(=O)c21	none (no result: Glyco luc inh, HSF1 activator, PfHsp90 set2, T cruzi repl, PvdQ inh)
O=C(CCc1ccccc1)NC(c1cccs1)c1cc(Cl)c2cccnc2c1O (centres undefined)	PfHsp90 set2 101, T cruzi repl 66
O=C(Nc1ccc2c(c1)OCO2)c1cc(C2CCCCN2S(=O)(=O)c2ccccc2)on1 (centres undefined)	none (no result: HSF1 activator, PfHsp90 set2, T cruzi repl, PvdQ inh)
CCC(C)NCCOCCOc1ccc(Br)cc1 (centres undefined)	T cruzi repl 66
CCOc1ccc(C2c3[nH]c4ccccc4c3C[C@H]3C(=O)N(C4CCN(Cc5ccccc5)CC4)CC(=O)N23)cc1OC (some centres undefined)	none
CC1=C(C(=O)N2CCOCC2)C(c2c(C)cc(C)cc2C)NC(=S)N1 (centres undefined)	HSF1 activator 94.7
COc1ccc(-c2cnnc(N/N=C/c3ccc(O)cc3)n2)cc1	HSF1 activator 100.9
CCOc1ccc(NC(=O)CC2C(=O)N(CC)C(=S)N2CCNC(C)=O)cc1 (centres undefined)	none
Cc1ccnc(NC(=O)c2cc([N+](=O)[O-])cc([N+](=O)[O-])c2)c1	T cruzi repl 60
COC(=O)c1[nH]c2ccccc2c1NC(=O)/C=C/c1ccc2c(c1)OCO2	HSF1 activator 78
Cc1ccc(NC2CCCN(C(=O)C3CCCC3)C2)cc1C (centres undefined)	none
COc1ccc2c(c1)C(NC(=O)C(F)(F)F)CC21CCCCC1 (centres undefined)	none (no result: Glyco luc inh, HSF1 activator, PfHsp90 set2, T cruzi repl, PvdQ inh)
Clc1ccc(CSc2nnc(-c3ccncc3)s2)cc1	T cruzi repl 59.4
CC(Sc1ccc(S(=O)(=O)N2CCCCCC2)cn1)C(N)=O (centres undefined)	none (no result: HSF1 activator, T cruzi repl)
Cc1ccc2nc(-c3ccc(F)cc3)c(CC3CCCCC3)n2c1	none (no result: Glyco luc inh, HSF1 activator, PfHsp90 set2, T cruzi repl, PvdQ inh)
Cc1cc(Cn2ccnc2)c(C)c([N+](=O)[O-])c1Cn1ccnc1	T cruzi repl 60
COc1cc(-n2nc(C)c3c2OC(N)=C(C#N)C3c2ccccc2)c(Cl)c(Br)c1O (centres undefined)	HSF1 activator 78
S=C(NCc1cccs1)Nc1cccc2ccccc12	HSF1 activator 56
O=C(NN=Cc1ccc(Cl)cc1Cl)c1ccccc1	none (no result: HSF1 activator, PfHsp90 set2, T cruzi repl, PvdQ inh)
CC(C)(C)NC(=O)C(c1cccs1)N(Cc1cccs1)C(=O)c1ccc(CN2CCOCC2)o1 (centres undefined)	none
COc1ccc(-c2ccc(C(=O)NC3CCCCC3)c3occc23)c(C)c1	none (no result: HSF1 activator, PfHsp90 set2, T cruzi repl, PvdQ inh)
CCCn1c(N)c(Sc2ccc(C)cc2)c(=O)n(CCC)c1=O	HSF1 activator 72.8
CC(=O)N1C[C@@H](CO)[C@@H]2C[C@H]1c1ccccc1N2C	none (no result: Glyco luc inh, HSF1 activator, PfHsp90 set2, T cruzi repl, PvdQ inh)
COc1ccc(S(=O)(=O)NCC(c2cccnc2)N2CCN(C)CC2)cc1C (centres undefined)	none
O=C1c2cccc3cc([N+](=O)[O-])cc(c23)C(=O)N1c1ccccc1O	T cruzi repl 58.3
CN=c1scc(-c2ccccc2F)n1/N=C/c1ccc(O)c(O)c1O	none
COc1cc(NC(=O)COC(=O)c2ccc(C)c(S(=O)(=O)N3CCCCC3)c2)c(C)cc1[N+](=O)[O-]	HSF1 activator 64
CN(NC(=O)C(=O)NCc1ccco1)C(=O)Nc1ccc(Cl)cc1	none (no result: HSF1 activator, PfHsp90 set2, T cruzi repl, PvdQ inh)
O=C1c2cccc3cc([N+](=O)[O-])cc(c23)C(=O)N1c1nncs1	none
O=S(=O)(Cc1nc2ccccc2s1)c1ccccc1	HSF1 activator 59 (no result: T cruzi repl)
S=c1[nH]nc(-c2ccncc2)n1/N=C/C=C/c1ccccc1	none
CN1CCCCC(NC(=O)CCCl)C1=O (centres undefined)	none (no result: Glyco luc inh, HSF1 activator, PfHsp90 set2, T cruzi repl, PvdQ inh)
Cn1ncc2c(O/N=C(\N)c3ccc(C(F)(F)F)cc3)ncnc21	Glyco luc inh 41
C=C(C(=O)c1ccccc1)C(c1ccccc1)C(C)C(=O)c1ccccc1 (centres undefined)	HSF1 activator 62
CC(=O)Oc1ccc(-c2cccc(C(=O)OCC(=O)N(C)c3ccccc3)c2)cc1	HSF1 activator 90
Cc1cnc(-c2nc3ccccc3n2C(C(=O)Nc2c(C)cccc2C)C2CC2)cn1 (centres undefined)	none (no result: Glyco luc inh, HSF1 activator, PfHsp90 set2, T cruzi repl, PvdQ inh)
CC(=O)Nc1ccc(OCC(O)Cn2c3ccccc3c3ccccc32)c(C)c1 (centres undefined)	T cruzi repl 56 (no result: CaV13 FRET inh)
C=CCOc1ccc(/C=N/Nc2ccccn2)cc1OC	HSF1 activator 65.5
COc1cc2c(cc1OC)C(COc1ccc(F)cc1)N(C(=O)c1ccco1)CC2 (centres undefined)	none
